A short description of series [1]: melting temperature; fluorescence melt of hairpins on a sequencing array, two-state fit, raised by 9.35 °C to match UV melts. The following applies: sodium 0.088 M. The procedure, abridged:
(§1)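 On a sequenced MiSeq flow cell, library hairpins with annealed Cy3 and quencher oligos were imaged for Cy3 fluorescence in 2.5 °C steps up to 60 °C, in 50 mM Na-HEPES pH 8.0, 25 mM NaCl. Normalisation used pre-quench Cy3 and control constructs. Bootstrapped two-state fits gave melting temperature and folding enthalpy, combined by inverse variance across four replicates and with fitted temperatures raised by 9.35 °C to match UV melts.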

Series [2] is described as follows: folding enthalpy; higher = less favourable; fluorescence melt of hairpins on a sequencing array, two-state fit. The following applies: sodium 0.088 M. The procedure, abridged: as §1

The values that follow come from the array DNA melting data of Ke et al. (doi:10.1101/2024.01.08.574731).

Take GTCCTGCGAAAGCATGAC (((.(((....))).))): the Tm in series [1] came out at 49.9 °C. For the same sequence, the folding enthalpy in series [2] was -26 kcal/mol.
With GTCCTGGGAAACCAGAAC ((.((((....)))).)), the Tm in series [1] worked out at 35.5 °C. Further, in series [2], the folding enthalpy is -19.7 kcal/mol.
As for GTCCTGGGAAACTAGGAC (((((.(....).))))), the Tm in series [1] amounted to 49.1 °C. Also, the folding enthalpy in series [2] was -42.9 kcal/mol.
For GTCCTTGAAAAAGGAC ((((((....)))))), in that order: 56 °C and -33.2 kcal/mol.
Consider GTCCTTGGAAACAAAGAC (((.(((....))).))), for which the Tm in series [1] was 30.4 °C. For the same sequence, the folding enthalpy in series [2] is -13.3 kcal/mol.
On to GTCGAAACGAAAGTTGAC (((..(((....)))))), for which the Tm in series [1] was determined as 37.2 °C. Besides, the folding enthalpy in series [2] is -18.5 kcal/mol.
For GTCGAAGGAAACTTCGAC (((((((....))))))), in that order: 62.2 °C and -48.6 kcal/mol.
For GTCGACGAAAGTCAAGAC ((((((....)))..))), in that order: 43.8 °C and -20.4 kcal/mol.
As for GTCGACGAAAGTCAGAC ((((((....))).))), the Tm in series [1] worked out at 52.3 °C. The folding enthalpy in series [2] was -35.2 kcal/mol.
For GTCGACGAAAGTCAGGAC ((((((....)))..))) the same measures were 41.7 °C and -17.6 kcal/mol.
With GTCGACGAAAGTCATGAC ((((((....)))..))), the Tm in series [1] was 40.7 °C. For the same sequence, the folding enthalpy in series [2] is -15.6 kcal/mol.
For GTCGACGAAAGTCTGGAC ((((((....)))..))), the Tm in series [1] is 39.8 °C. Further, the folding enthalpy in series [2] is -16.1 kcal/mol.
Regarding GTCGAGAAATCGAC (((((....))))), the Tm in series [1] came to 55.5 °C. In series [2], the folding enthalpy was -26.8 kcal/mol.
For GTCGAGGGAAACCCCGAC ((((.((....)).)))), in that order: 52 °C and -38.9 kcal/mol.
As to GTCGAGGGAAACCTTGGC (.(.(((....))).).), in series [1], the Tm came to 36 °C. For the same sequence, in series [2], the folding enthalpy was -21.8 kcal/mol.
On to GTCGATCGAAAGATGGAC (((.(((....))).))), for which the Tm in series [1] stood at 48.6 °C. For the same sequence, the folding enthalpy in series [2] was -28.3 kcal/mol.
For GTCGATCGAAAGATTGAC (((.(((....))).))), the Tm in series [1] is 53.6 °C. Also, in series [2], the folding enthalpy is -51.8 kcal/mol.
For GTCGATGCGAAAGCAGAC (((..(((....)))))), in that order: 46 °C and -16.1 kcal/mol.
For GTCGATGGAAACGTTGAC (((.(.(....).).))), the Tm in series [1] worked out at 34.6 °C. Besides, the folding enthalpy in series [2] was -20.5 kcal/mol.
Regarding GTCGCAGCGAAAGCTGAC (((..(((....)))))), the Tm in series [1] is 37.1 °C. Moreover, the folding enthalpy in series [2] was -9.2 kcal/mol.
For GTCGCAGGAAACTGCGGC (.(((((....))))).) the same measures were 64.5 °C and -32.2 kcal/mol.
GTCGCCGAAAGGCCAGAC ((((((....)))..))): the Tm in series [1] worked out at 40.7 °C. The folding enthalpy in series [2] was -13.5 kcal/mol.
As to GTCGCCGAAAGGCCGAC ((((((....))).))), in series [1], the Tm was 60.7 °C. The folding enthalpy in series [2] was -18.1 kcal/mol.
GTCGCCGAAAGGCGCGAC ((((((....)))..))): the Tm in series [1] worked out at 58.4 °C. Further, the folding enthalpy in series [2] is -11.3 kcal/mol.
As for GTCGCCGAAAGGCGGAC ((((((....))).))), the Tm in series [1] worked out at 58 °C. Besides, the folding enthalpy in series [2] was -11.2 kcal/mol.
Turning to GTCGCCGAAAGGCGGGAC ((((((....)))..))), in series [1], the Tm stood at 41 °C. The folding enthalpy in series [2] is -6.81 kcal/mol.
Take GTCGCCGAAAGGCTGGAC ((((((....)))..))): the Tm in series [1] stood at 44 °C. The folding enthalpy in series [2] is -13.1 kcal/mol.
Regarding GTCGCCGGAAACGGTGGC (.(.(((....))).).), in series [1], the Tm was determined as 52.2 °C. The folding enthalpy in series [2] is -25.5 kcal/mol.
With GTCGCCTCGAAAGAGGAC (((..(((....)))))), the Tm in series [1] turned out to be 31.3 °C. For the same sequence, the folding enthalpy in series [2] was -9.5 kcal/mol.
Regarding GTCGCTGGAAACAACGAC ((((.((....)).)))), the Tm in series [1] is 47.1 °C. Further, the folding enthalpy in series [2] was -38.5 kcal/mol.
Take GTCGCTGGAAACAGCGGC (.(((((....))))).): the Tm in series [1] amounted to 65.6 °C. The folding enthalpy in series [2] was -23.4 kcal/mol.
Take GTCGGAGGAAACTCCGGC (.(((((....))))).): the Tm in series [1] came out at 58.5 °C. The folding enthalpy in series [2] is -30.5 kcal/mol.
Take GTCGGAGGAAACTTCGGC (.((.((....)).)).): in series [1], the Tm was 38.4 °C. For the same sequence, the folding enthalpy in series [2] is -24.3 kcal/mol.
As for GTCGGCGAAAGCCAGAC ((((((....))).))), the Tm in series [1] amounted to 59.4 °C. Also, the folding enthalpy in series [2] was -16.4 kcal/mol.
In the case of GTCGGCGAAAGCCATGAC ((((((....)))..))), the Tm in series [1] stood at 42.4 °C. For the same sequence, the folding enthalpy in series [2] is -13.9 kcal/mol.
On to GTCGGCGAAAGCCGGGAC ((((((....)))..))), for which the Tm in series [1] amounted to 44.1 °C. The folding enthalpy in series [2] was -8.08 kcal/mol.
